The values that follow come from ChEMBL document CHEMBL5649170, “Sustained microglial depletion with CSF1R inhibitor impairs parenchymal plaque development in an Alzheimer's disease model” (Nat Commun, 2019).

One series addresses Ephrin type-A receptor 5 (Homo sapiens, UniProt P54756). Nature of the series: Inhibition of EPHA5 (unknown origin).
In a further series the target is Ephrin type-A receptor 8 (Homo sapiens, UniProt P29322). Nature of the series: Inhibition of EPHA8 (unknown origin).
Series [1] deals with G protein-coupled receptor kinase 4 (Homo sapiens, UniProt P32298). Nature of the series: Inhibition of GRK4 (unknown origin).
In series [2] the target is Serine/threonine-protein kinase Nek2 (Homo sapiens, UniProt P51955). Nature of the series: Inhibition of NEK2 (unknown origin).
In series [3] the target is Rho-associated protein kinase 1 (Homo sapiens, UniProt Q13464). Nature of the series: Inhibition of ROCK1 (unknown origin).
Series [4] has as its target Serine/threonine-protein kinase Sgk3 (Homo sapiens, UniProt Q96BR1). Nature of the series: Inhibition of SGKL (unknown origin).
Series [5] is described as follows: AUC (0 to infinity) in mouse at 1.92 mg/kg, iv administered as single dose. The series is classed as ADME, organism-based. As to conditions: in vivo.
Series [6] can be described thus: Half-life in female rat at 1.13 mg/kg, iv administered as single dose. The note with it: in vivo. The series is classed as ADME, organism-based.
Series [7] in a line: AUC (0 to infinity) in dog at 45 mg/kg, po administered as single dose via gavage. The series is classed as ADME, organism-based, Canis lupus familiaris. The note with it: in vivo.
Series [8] is described as follows: Oral bioavailability in female rat at 45 mg/kg administered as single via gavage. As to conditions: in vivo. The series is classed as ADME, organism-based.
The test system of series [9] is Mus musculus. Description: Antialzheimer activity in 5XFAD mouse assessed as number of Iba positive cells per FOV in microglia at 1200 ppm administered as rodent chow for 3 days by DAPI staining based immunolabeling analysis (reference value: 119 to 154). The series is classed as functional. The note with it: route po, time 3 day.
Series [10] relates to Mus musculus. Description: Antialzheimer activity in 5XFAD mouse assessed as number of Iba positive cells per FOV in microglia at 1200 ppm administered as rodent chow for 5 days by DAPI staining based immunolabeling analysis (reference value: 119 to 154). The series is classed as functional. The note with it: route po, time 5 day.
The test system of series [11] is Mus musculus. Description: Effect on circulating leukocytes in wildtype mouse assessed as percentage of CD45+/PI- cells expressing CD8 at 1200 ppm administered as rodent chow for 10 to 24 weeks (reference value: 5.56 to 11.8 %). The series is classed as functional. The note with it: route po, time 10-24 weeks.
In series [12] the test system is Mus musculus. Description: Antialzheimer activity in wildtype mouse assessed as number of Iba positive cells per FOV in […] cortex at 1200 ppm administered as rodent chow starting from 1.5 months and measured after 7 months (reference value: 322 to 632). As to conditions: route po, time 5.5 months, 4015 h. The series is classed as functional.
The test system of series [13] is Mus musculus. Description: Antialzheimer activity in 5XFAD mouse assessed as proportion of time spent freezing at 1200 ppm administered as rodent chow for 10 to 24 weeks by […] (reference value: 0.00 to 0.43). The series is classed as functional. The note with it: route po, time 10-24 weeks.
Series [14] has as its system Mus musculus. Nature of the series: Antialzheimer activity in 5XFAD mouse assessed as number of Thio-S positive plaques per FOV in […] cortex at 1200 ppm administered as rodent chow starting from 1.5 months and measured after 4 months by Thio-S staining based confocal microscopic analysis (reference value: 63 to 124). As to conditions: route po, time 2.5 months, 1825 h. The series is classed as functional.

For series [15], the system named is Mus musculus. Description: Antialzheimer activity in 5XFAD mouse assessed as amyloidbeta42 level in detergent soluble cortex fraction measured per microgram protein at 1200 ppm administered as rodent chow starting from 1.5 months and measured after 7 months by ELISA (reference value: 0 to 0.239 pg). The series is classed as functional. As to conditions: route po, time 5.5 months, 4015 h. The procedure, abridged:
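PLX5622 at 1200 ppm in chow given to 5xFAD mice from 1.5 months to 4 or 7 months of age; cortex and thalamus homogenized in TPER (detergent-soluble), pellets re-homogenized in 70% formic acid and spun 100,000 g, 1 h, 4 °C (insoluble); protein by Bradford/Lowry; Aβ species measured by Meso Scale electrochemiluminescence immunoassay, normalized to protein; n = 7–8 per group at 7 months.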
(In general: An ELISA detects its analyte on a solid surface through an enzyme-linked reagent.)

Series [16] relates to Mus musculus. Description: Antialzheimer activity in 5XFAD mouse assessed as iron reactivity by measuring hemosiderin intensity of prussian blue staining in thalamus at 1200 ppm administered as rodent chow starting from 1.5 months and measured after 4 months by confocal microscopic analysis (reference value: 0.1 to 4.094 a.u.). As to conditions: route po, time 2.5 months, 1825 h. The series is classed as functional. The procedure, abridged:
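Wild-type or 5xFAD mice fed PLX5622 (1200 ppm) in AIN-76A chow from 1.5 months of age, examined in 4- and 7-month-old cohorts. Brain sections stained with a Prussian blue kit per kit instructions to detect iron deposits (microbleeds).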

Series [17] has as its system Mus musculus. Description: Antialzheimer activity in 5XFAD mouse assessed as average diameter of claudin-5 blood vessels in Thio-S negative thalamus at 1200 ppm administered as rodent chow starting from 1.5 months and measured after 4 months by immunolabeling analysis. The note with it: route po, time 2.5 months, 1825 h. The series is classed as functional.
A short description of series [18]: Effect on Ctsd gene expression in wild type mouse thalamus at 1200 ppm administered as rodent chow starting from 1.5 months and measured after 7 months by RNA-Seq analysis (reference value: 123.974 to 159.747 RPKM). The series is classed as functional. The note with it: route po, time 5.5 months, 4015 h.
Series [19] is described as follows: Effect on Itgax gene expression in wild type mouse cortex at 1200 ppm administered as rodent chow starting from 1.5 months and measured after 7 months by RNA-Seq analysis (reference value: 0.069 to 0.218 RPKM). As to conditions: route po, time 5.5 months, 4015 h. The series is classed as functional.
Series [20] is described as follows: Prevention of Dusp5 gene downregulation in 5XFAD mouse hippocampus assessed as percent change in Reads Per kilo base per Million mapped reads at 1200 ppm administered as rodent chow starting from 1.5 months and measured after 7 months by RNA-Seq analysis (reference value: 41.082 to 74.744 %). The series is classed as functional. As to conditions: route po, time 5.5 months, 4015 h.

The structures appear in SMILES notation.

By IC50 is commonly meant the point on the concentration scale where inhibition reaches its midpoint. Higher therefore signals weaker potency in that assay. A word on the AUC(0-inf): it is total exposure, with the tail of the curve extrapolated. As a reminder, the half-life is how long it takes for the measured level to halve. Low values mean rapid decline, high ones slow decline. A word on the bioavailability: it is the share of a dose that reaches the circulation, judged against a reference dose that is usually intravenous. High values mean much systemic uptake, low ones little systemic uptake.

Chain of Rho-associated protein kinase 1 (Q13464 whole entry): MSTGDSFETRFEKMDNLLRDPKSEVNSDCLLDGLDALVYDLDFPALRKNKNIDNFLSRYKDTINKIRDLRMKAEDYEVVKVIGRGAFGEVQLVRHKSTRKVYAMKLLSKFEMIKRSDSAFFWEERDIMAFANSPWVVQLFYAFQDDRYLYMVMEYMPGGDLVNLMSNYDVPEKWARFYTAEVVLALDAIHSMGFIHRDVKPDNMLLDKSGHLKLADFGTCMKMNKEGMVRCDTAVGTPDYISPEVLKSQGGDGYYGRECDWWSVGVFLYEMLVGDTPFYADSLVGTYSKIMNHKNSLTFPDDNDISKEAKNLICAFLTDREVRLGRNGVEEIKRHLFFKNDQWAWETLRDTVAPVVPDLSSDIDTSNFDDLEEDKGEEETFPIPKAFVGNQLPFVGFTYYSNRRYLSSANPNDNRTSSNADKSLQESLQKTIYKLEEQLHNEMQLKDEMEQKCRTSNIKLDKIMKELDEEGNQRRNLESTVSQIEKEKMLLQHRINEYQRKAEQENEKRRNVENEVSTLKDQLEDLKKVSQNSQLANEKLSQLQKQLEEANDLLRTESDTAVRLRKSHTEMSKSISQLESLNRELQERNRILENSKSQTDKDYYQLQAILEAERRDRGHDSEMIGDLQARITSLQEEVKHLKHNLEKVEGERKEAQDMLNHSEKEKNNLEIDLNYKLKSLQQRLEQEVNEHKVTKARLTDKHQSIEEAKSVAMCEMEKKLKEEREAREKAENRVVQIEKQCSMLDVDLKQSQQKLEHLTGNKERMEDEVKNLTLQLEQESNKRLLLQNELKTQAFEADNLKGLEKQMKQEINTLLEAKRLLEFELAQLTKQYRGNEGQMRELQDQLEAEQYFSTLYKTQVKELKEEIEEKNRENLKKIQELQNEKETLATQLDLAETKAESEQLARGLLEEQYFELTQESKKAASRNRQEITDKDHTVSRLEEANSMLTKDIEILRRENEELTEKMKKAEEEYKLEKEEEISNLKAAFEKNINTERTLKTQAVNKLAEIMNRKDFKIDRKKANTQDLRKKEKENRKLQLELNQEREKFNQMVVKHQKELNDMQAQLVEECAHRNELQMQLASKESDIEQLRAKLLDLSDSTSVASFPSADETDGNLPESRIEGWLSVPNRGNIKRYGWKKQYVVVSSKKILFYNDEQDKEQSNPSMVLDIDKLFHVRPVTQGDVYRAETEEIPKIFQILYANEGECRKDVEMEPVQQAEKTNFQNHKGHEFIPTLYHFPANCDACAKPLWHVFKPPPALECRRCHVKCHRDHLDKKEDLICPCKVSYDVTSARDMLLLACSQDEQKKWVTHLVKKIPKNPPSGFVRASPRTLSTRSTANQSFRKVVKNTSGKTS
Chain of Ephrin type-A receptor 8 (P29322 whole entry): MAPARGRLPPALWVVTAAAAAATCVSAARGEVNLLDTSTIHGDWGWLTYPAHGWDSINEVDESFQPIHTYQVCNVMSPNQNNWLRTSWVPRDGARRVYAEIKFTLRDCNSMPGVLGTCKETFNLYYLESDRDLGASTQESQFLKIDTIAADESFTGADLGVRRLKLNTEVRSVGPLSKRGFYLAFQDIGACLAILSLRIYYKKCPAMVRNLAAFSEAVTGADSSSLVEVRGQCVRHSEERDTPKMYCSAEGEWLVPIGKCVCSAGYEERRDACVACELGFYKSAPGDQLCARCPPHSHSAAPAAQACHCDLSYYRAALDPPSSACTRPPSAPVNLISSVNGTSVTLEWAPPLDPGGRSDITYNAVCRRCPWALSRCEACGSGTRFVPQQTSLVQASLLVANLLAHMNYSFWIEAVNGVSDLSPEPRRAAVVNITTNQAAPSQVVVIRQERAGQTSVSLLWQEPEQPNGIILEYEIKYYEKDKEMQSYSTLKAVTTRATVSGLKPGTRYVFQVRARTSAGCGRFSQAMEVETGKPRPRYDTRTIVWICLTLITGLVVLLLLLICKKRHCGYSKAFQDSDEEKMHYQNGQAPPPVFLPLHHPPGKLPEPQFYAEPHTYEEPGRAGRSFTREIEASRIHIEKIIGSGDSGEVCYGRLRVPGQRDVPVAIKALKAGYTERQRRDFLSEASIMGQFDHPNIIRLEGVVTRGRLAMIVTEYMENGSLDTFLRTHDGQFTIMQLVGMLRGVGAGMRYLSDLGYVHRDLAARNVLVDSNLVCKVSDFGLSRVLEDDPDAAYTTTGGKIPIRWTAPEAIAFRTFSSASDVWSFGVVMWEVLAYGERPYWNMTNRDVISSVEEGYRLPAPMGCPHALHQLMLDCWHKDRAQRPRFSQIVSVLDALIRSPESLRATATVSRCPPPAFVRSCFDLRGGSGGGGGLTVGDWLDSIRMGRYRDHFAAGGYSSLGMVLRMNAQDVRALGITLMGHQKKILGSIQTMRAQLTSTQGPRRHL
Chain of Serine/threonine-protein kinase Sgk3 (Q96BR1 whole entry): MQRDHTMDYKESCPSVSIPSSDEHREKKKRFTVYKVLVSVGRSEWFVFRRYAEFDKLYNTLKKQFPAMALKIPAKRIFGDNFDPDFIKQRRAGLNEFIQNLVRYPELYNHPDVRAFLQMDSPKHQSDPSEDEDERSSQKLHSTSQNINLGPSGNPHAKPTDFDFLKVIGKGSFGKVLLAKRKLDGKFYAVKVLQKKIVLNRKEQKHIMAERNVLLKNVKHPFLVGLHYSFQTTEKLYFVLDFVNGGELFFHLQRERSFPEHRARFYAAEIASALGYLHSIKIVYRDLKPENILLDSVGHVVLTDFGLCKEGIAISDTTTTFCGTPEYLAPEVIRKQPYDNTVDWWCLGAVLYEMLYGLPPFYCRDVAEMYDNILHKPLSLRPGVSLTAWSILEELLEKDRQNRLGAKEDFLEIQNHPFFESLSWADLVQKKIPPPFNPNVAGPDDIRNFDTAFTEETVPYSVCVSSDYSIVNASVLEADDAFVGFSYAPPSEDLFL
Chain of Serine/threonine-protein kinase Nek2 (P51955 whole entry): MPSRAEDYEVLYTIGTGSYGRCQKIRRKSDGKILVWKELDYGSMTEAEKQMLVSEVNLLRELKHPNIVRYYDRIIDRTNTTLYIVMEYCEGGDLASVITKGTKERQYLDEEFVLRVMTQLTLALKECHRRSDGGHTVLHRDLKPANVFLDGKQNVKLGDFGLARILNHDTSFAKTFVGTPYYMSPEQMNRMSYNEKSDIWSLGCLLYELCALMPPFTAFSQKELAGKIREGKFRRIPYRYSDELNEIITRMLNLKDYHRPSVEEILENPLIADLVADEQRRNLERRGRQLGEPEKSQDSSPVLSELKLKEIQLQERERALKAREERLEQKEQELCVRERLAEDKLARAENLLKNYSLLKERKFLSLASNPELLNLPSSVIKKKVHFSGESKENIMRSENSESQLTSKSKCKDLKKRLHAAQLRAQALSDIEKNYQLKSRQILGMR
Chain of Ephrin type-A receptor 5 (P54756 whole entry): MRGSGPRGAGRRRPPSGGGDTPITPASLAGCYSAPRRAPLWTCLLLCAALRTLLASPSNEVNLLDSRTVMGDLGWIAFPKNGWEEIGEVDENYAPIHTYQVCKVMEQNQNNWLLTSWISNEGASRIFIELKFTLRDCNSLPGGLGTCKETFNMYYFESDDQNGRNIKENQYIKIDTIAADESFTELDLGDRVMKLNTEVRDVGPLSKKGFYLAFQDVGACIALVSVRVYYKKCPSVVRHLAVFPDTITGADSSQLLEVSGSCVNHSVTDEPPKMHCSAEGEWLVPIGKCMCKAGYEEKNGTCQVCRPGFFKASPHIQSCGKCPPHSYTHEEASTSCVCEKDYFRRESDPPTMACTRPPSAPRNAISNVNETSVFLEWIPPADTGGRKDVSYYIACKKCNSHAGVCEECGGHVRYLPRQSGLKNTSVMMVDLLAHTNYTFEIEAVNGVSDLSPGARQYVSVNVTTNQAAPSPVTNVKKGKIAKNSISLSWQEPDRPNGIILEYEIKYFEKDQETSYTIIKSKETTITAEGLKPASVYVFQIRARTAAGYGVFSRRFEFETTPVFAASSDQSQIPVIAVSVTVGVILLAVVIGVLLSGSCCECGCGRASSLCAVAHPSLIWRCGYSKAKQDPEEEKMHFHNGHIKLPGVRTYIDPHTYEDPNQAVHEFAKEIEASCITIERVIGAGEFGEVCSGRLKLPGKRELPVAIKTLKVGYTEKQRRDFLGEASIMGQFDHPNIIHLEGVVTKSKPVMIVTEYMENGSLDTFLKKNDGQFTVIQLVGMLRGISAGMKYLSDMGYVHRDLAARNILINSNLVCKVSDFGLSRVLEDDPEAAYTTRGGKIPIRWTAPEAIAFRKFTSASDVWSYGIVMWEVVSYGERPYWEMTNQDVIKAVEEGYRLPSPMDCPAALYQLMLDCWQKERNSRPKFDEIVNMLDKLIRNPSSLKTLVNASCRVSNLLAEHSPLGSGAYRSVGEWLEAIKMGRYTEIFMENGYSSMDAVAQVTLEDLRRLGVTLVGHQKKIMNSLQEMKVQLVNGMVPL
Chain of G protein-coupled receptor kinase 4 (P32298 whole entry): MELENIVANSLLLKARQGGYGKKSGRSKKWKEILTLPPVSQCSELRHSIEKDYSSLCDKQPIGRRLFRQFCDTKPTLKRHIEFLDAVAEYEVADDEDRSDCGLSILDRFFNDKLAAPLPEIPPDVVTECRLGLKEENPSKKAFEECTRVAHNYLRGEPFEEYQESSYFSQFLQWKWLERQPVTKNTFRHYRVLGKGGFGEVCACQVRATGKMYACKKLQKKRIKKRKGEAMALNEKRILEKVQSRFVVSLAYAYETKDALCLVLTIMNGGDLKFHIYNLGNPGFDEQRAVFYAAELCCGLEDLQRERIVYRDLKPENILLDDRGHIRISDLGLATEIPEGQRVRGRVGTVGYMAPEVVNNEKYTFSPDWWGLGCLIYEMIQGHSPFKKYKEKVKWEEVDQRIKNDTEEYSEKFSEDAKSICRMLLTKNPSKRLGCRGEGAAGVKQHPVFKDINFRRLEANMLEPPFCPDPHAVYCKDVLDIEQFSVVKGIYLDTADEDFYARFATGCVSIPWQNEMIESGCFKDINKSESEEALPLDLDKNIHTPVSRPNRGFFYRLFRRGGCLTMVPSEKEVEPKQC

For the compound `COc1ncc(F)cc1CNc1ccc(Cc2c[nH]c3ncc(C)cc23)c(F)n1` [PLX-5622], the IC50 (at Ephrin type-A receptor 5; on Ephrin type-A receptor 8; in series [1]; in series [2]; in series [3]; in [4]) was more than 1000 nM throughout. In addition, the results for the AUC(0-inf) in [5] and in series [7] were 15500 ng·h/mL and 96500 ng·h/mL, respectively. The half-life in series [6] is 3.9 h. The bioavailability in series [8] is 89%. Further, the Activity in the series on Mus musculus [9] was 1; in the series on Mus musculus [10] it was 1; in the series with Mus musculus [11] it was 6.35%; in the series with Mus musculus [12], 0; in the series on Mus musculus [13], 0.07; in the series on Mus musculus [14], 13. The Activity amounted to 0 pg in the series with Mus musculus [15]; 1.854 um in the series on Mus musculus [17]; 100.931 RPKM in series [18]; 0 RPKM in series [19]; 83.733% in series [20]. Besides, in the series on Mus musculus [16], the Flu intensity is listed as 0.249 a.u.
